Laboratory results as given in ChEMBL document CHEMBL1255332, “Isobolographic analysis of pharmacodynamic interactions between antifungal agents and ciprofloxacin against Candida albicans and Aspergillus fumigatus” (Antimicrob Agents Chemother, 2008).
Converted amounts (≈) assume the structure as drawn.

What was measured:
Type in all cases: functional, organism-based
Candida albicans [1] = experiment: Antifungal activity against Candida albicans CA5685 by spectrophotometry
Procedure, shortened: (§1)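 Clinical C. albicans blastoconidia came from 1- to 2-day Sabouraud cultures, with a final inoculum of 5 × 10^2 to 2.5 × 10^3 CFU/ml in RPMI 1640 buffered to pH 7 with 0.165 M MOPS. Incubation was 37°C for 24 h. A405 was corrected against a conidium-free plate and expressed as % of drug-free control, and an Emax model was fitted for EC50. Three replicates.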

Aspergillus fumigatus [2] = experiment: Antifungal activity against Aspergillus fumigatus AF2350 by spectrophotometry
Procedure, shortened: (§2)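 Clinical A. fumigatus conidia were harvested from 5- to 7-day Sabouraud cultures, with a final inoculum of 0.4 × 10^4 to 5 × 10^4 CFU/ml in RPMI 1640 (0.165 M MOPS, pH 7). Incubation was 37°C for 24 h. Growth at 405 nm, background-subtracted, was expressed as % of drug-free control, and an Emax model was fitted to give EC50. Three replicates.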

Aspergillus fumigatus [3] = experiment: Antifungal activity against Aspergillus fumigatus AF2025 spectrophotometry
Procedure, shortened: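 Conidia from 5–7-day Sabouraud agar cultures were adjusted to 80–82% transmittance at 530 nm, giving a final 0.4 × 10^4 to 5 × 10^4 CFU/ml in RPMI 1640 buffered at pH 7 with 0.165 M MOPS. They were tested in a checkerboard alone or with ciprofloxacin for 24 h at 37°C. A405 was converted to % of drug-free growth after background subtraction, an Emax model was fitted, and each test was run in triplicate.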

Candida albicans [4] = experiment: Antifungal activity against Candida albicans CA362 by spectrophotometry; procedure, shortened: as §1
Candida albicans [5] = experiment: Antifungal activity against Candida albicans CA8621 by spectrophotometry; procedure, shortened: as §1
Aspergillus fumigatus [6] = experiment: Antifungal activity against Aspergillus fumigatus AF4215 spectrophotometry; procedure, shortened: as §2

CC[C@H](C)C[C@H](C)CCCCCCCCC(=O)N[C@H]1C[C@@H](O)[C@@H](NCCN)NC(=O)[C@@H]2[C@@H](O)CCN2C(=O)[C@H]([C@H](O)CCN)NC(=O)[C@H]([C@H](O)[C@@H](O)c2ccc(O)cc2)NC(=O)[C@@H]2C[C@@H](O)CN2C(=O)[C@H]([C@@H](C)O)NC1=O [CASPOFUNGIN]
EC50 (Candida albicans [1]): 0.59 µg/mL (≈ 0.54 µM) | MIC (Candida albicans [1]): 1 µg/mL (≈ 0.915 µM) | EC50 (Aspergillus fumigatus [2]): 28.8 µg/mL (≈ 26.3 µM) | MIC (Aspergillus fumigatus [2]): 128 µg/mL (≈ 117 µM)

C[C@@H]1[C@H](O)[C@@H](C)/C=C/C=C/C=C/C=C/C=C/C=C/C=C/[C@H](O[C@@H]2O[C@H](C)[C@@H](O)[C@H](N)[C@@H]2O)C[C@@H]2O[C@](O)(C[C@@H](O)C[C@@H](O)[C@H](O)CC[C@@H](O)C[C@@H](O)CC(=O)O[C@H]1C)C[C@H](O)[C@H]2C(=O)O [AMPHOTERICIN B]
EC50 (Aspergillus fumigatus [3]): 0.5 µg/mL (≈ 0.541 µM) | MIC (Aspergillus fumigatus [3]): 0.5 µg/mL (≈ 0.541 µM) | EC50 (Candida albicans [4]): 0.25 µg/mL (≈ 0.271 µM) | MIC (Candida albicans [4]): 0.125 µg/mL (≈ 0.135 µM)

OC(Cn1cncn1)(Cn1cncn1)c1ccc(F)cc1F [FLUCONAZOLE]
EC50 (Candida albicans [5]): 0.09 µg/mL (≈ 0.294 µM) | MIC (Candida albicans [5]): 0.125 µg/mL (≈ 0.408 µM) | EC50 (Aspergillus fumigatus [6]): 0.18 µg/mL (≈ 0.588 µM) | MIC (Aspergillus fumigatus [6]): 0.5 µg/mL (≈ 1.63 µM)
